Key:
Conditions in all cases: in vivo
[1] = species on record: Mus musculus; assay: Distribution of compound in liver tissue of mice after 5 hr injection time was determined; assay type: ADME, organism-based
Method in brief: (§1)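 Healthy athymic nude mice (balb/c nu/nu, 20–25 g, both sexes) received 50–400 KBq radioiodinated bisphosphonate in 100 µL phosphate buffer pH 6–7 by tail-vein injection. Three animals were sacrificed per time point. Tissues were excised, weighed and gamma-counted. Values are % injected dose per gram tissue, mean ± 1 SD, n = 3.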

[2] = species on record: Mus musculus; assay: Distribution of compound in lungs tissue of mice after 0.5 h injection time was determined; assay type: ADME, organism-based, Lung; method in brief: as §1
[3] = species on record: Mus musculus; assay: Distribution of compound in lungs tissue of mice after 2 hr injection time was determined; assay type: ADME, organism-based, Lung; method in brief: as §1
[4] = species on record: Mus musculus; assay: Distribution of compound in lungs tissue of mice after 24 hr injection time was determined; assay type: ADME, organism-based, Lung; method in brief: as §1
[5] = species on record: Mus musculus; assay: Distribution of compound in lungs tissue of mice after 5 hr injection time was determined; assay type: ADME, organism-based, Lung; method in brief: as §1
[6] = species on record: Mus musculus; assay: Distribution of compound in skull tissue of mice after 0.5 hr injection time was determined; assay type: ADME, organism-based; method in brief: as §1
[7] = species on record: Mus musculus; assay: Distribution of compound in skull tissue of mice after 2 hr injection time was determined; assay type: ADME, organism-based; method in brief: as §1
[8] = species on record: Mus musculus; assay: Distribution of compound in skull tissue of mice after 24 hr injection time was determined; assay type: ADME, organism-based; method in brief: as §1
[9] = species on record: Mus musculus; assay: Distribution of compound in skull tissue of mice after 5 h injection time was determined; assay type: ADME, organism-based; method in brief: as §1
[10] = species on record: Mus musculus; assay: Distribution of compound in spleen tissue of mice after 0.5 hr injection time was determined; assay type: ADME, organism-based; method in brief: as §1
[11] = species on record: Mus musculus; assay: Distribution of compound in kidneys tissue of mice after 0.5 hr injection time was determined; assay type: ADME, organism-based, Kidney; method in brief: as §1
[12] = species on record: Mus musculus; assay: Distribution of compound in kidneys tissue of mice after 2 hr injection time was determined; assay type: ADME, organism-based, Kidney; method in brief: as §1
[13] = species on record: Mus musculus; assay: Distribution of compound in kidneys tissue of mice after 24 hr injection time was determined; assay type: ADME, organism-based, Kidney; method in brief: as §1
[14] = species on record: Mus musculus; assay: Distribution of compound in kidneys tissue of mice after 5 hr injection time was determined; assay type: ADME, organism-based, Kidney; method in brief: as §1
[15] = species on record: Mus musculus; assay: Distribution of compound in liver tissue of mice after 0.5 hr injection time was determined; assay type: ADME, organism-based; method in brief: as §1
[16] = species on record: Mus musculus; assay: Distribution of compound in liver tissue of mice after 24 hr injection time was determined; assay type: ADME, organism-based; method in brief: as §1
[17] = species on record: Mus musculus; assay: Distribution of compound in heart tissue of mice after 2 hr injection time was determined; assay type: ADME, organism-based; method in brief: as §1
[18] = species on record: Mus musculus; assay: Distribution of compound in heart tissue of mice after 24 hr injection time was determined; assay type: ADME, organism-based; method in brief: as §1
[19] = species on record: Mus musculus; assay: Distribution of compound in heart tissue of mice after 5 hr injection time was determined; assay type: ADME, organism-based; method in brief: as §1
[20] = species on record: Mus musculus; assay: Distribution of compound in intestine tissue of mice after 0.5 hr injection time was determined; assay type: ADME, organism-based; method in brief: as §1
[21] = species on record: Mus musculus; assay: Distribution of compound in intestine tissue of mice after 2 hr injection time was determined; assay type: ADME, organism-based; method in brief: as §1
[22] = species on record: Mus musculus; assay: Distribution of compound in intestine tissue of mice after 24 hr injection time was determined; assay type: ADME, organism-based; method in brief: as §1
[23] = species on record: Mus musculus; assay: Distribution of compound in intestine tissue of mice after 5 hr injection time was determined; assay type: ADME, organism-based; method in brief: as §1
[24] = species on record: Mus musculus; assay: Distribution of compound in spleen tissue of mice after 2 hr injection time was determined; assay type: ADME, organism-based; method in brief: as §1
[25] = species on record: Mus musculus; assay: Distribution of compound in spleen tissue of mice after 24 hr injection time was determined; assay type: ADME, organism-based; method in brief: as §1
[26] = species on record: Mus musculus; assay: Distribution of compound in spleen tissue of mice after 5 h injection time was determined; assay type: ADME, organism-based; method in brief: as §1
[27] = species on record: Mus musculus; assay: Distribution of compound in stomach tissue of mice after 0.5 hr injection time was determined; assay type: ADME, organism-based; method in brief: as §1
[28] = species on record: Mus musculus; assay: Distribution of compound in stomach tissue of mice after 2 hr injection time was determined; assay type: ADME, organism-based; method in brief: as §1
[29] = species on record: Mus musculus; assay: Distribution of compound in stomach tissue of mice after 24 hr injection time was determined; assay type: ADME, organism-based; method in brief: as §1
[30] = species on record: Mus musculus; assay: Distribution of compound in stomach tissue of mice after 5 hr injection time was determined; assay type: ADME, organism-based; method in brief: as §1
[31] = species on record: Mus musculus; assay: Distribution of compound in thyroid tissue of mice after 0.5 hr injection time was determined; assay type: ADME, organism-based, Thyroid gland
Method in brief: (§2)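 Healthy athymic nude balb/c nu/nu mice (20–25 g) received 50–400 KBq radioiodinated bisphosphonate in 100 μL phosphate buffer, pH 6–7, by tail-vein injection. Three animals were sacrificed per time point. Thyroid-containing tissue was excised, weighed and gamma-counted. Values are % of injected dose, mean ± 1 SD of three mice.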

[32] = species on record: Mus musculus; assay: Distribution of compound in thyroid tissue of mice after 2 hr injection time was determined; assay type: ADME, organism-based, Thyroid gland; method in brief: as §2
[33] = species on record: Mus musculus; assay: Distribution of compound in thyroid tissue of mice after 24 h injection time was determined; assay type: ADME, organism-based, Thyroid gland; method in brief: as §2
[34] = species on record: Mus musculus; assay: Distribution of compound in thyroid tissue of mice after 5 h injection time was determined; assay type: ADME, organism-based, Thyroid gland; method in brief: as §2
[35] = species on record: Mus musculus; assay: Distribution of compound in blood tissue of mice after 0.5 hr injection time was determined; assay type: ADME, organism-based; method in brief: as §1
[36] = species on record: Mus musculus; assay: Distribution of compound in blood tissue of mice after 2 hr injection time was determined; assay type: ADME, organism-based; method in brief: as §1
[37] = species on record: Mus musculus; assay: Distribution of compound in blood tissue of mice after 24 hr injection time was determined; assay type: ADME, organism-based; method in brief: as §1
[38] = species on record: Mus musculus; assay: Distribution of compound in blood tissue of mice after 5 h injection time was determined; assay type: ADME, organism-based; method in brief: as §1
[39] = species on record: Mus musculus; assay: Distribution of compound in femur tissue of mice after 0.5 hr injection time was determined; assay type: ADME, organism-based; method in brief: as §1
[40] = species on record: Mus musculus; assay: Distribution of compound in femur tissue of mice after 2 hr injection time was determined; assay type: ADME, organism-based; method in brief: as §1
[41] = species on record: Mus musculus; assay: Distribution of compound in femur tissue of mice after 24 hr injection time was determined; assay type: ADME, organism-based; method in brief: as §1
[42] = species on record: Mus musculus; assay: Distribution of compound in femur tissue of mice after 5 hr injection time was determined; assay type: ADME, organism-based; method in brief: as §1
[43] = species on record: Mus musculus; assay: Distribution of compound in heart tissue of mice after 0.5 hr injection time was determined; assay type: ADME, organism-based; method in brief: as §1
[44] = species on record: Mus musculus; assay: Distribution of compound in liver tissue of mice after 2 h injection time was determined; assay type: ADME, organism-based; method in brief: as §1

O=P(O)(O)C(Cc1cccc(I)c1)P(=O)(O)O
Injected [1]: 0.94% | Injected [2]: 1% | Injected [3]: 0.35% | Injected [4]: 0.06% | Injected [5]: 0.1% | Injected [6]: 10.28% | Injected [7]: 7.64% | Injected [8]: 7.13% | Injected [9]: 6.16% | Injected [10]: 0.35% | Injected [11]: 8.23% | Injected [12]: 3.68% | Injected [13]: 1.06% | Injected [14]: 2.26% | Injected [15]: 2.98% | Injected [16]: 0.23% | Injected [17]: 0.26% | Injected [18]: 0.04% | Injected [19]: 0.07% | Injected [20]: 0.37% | Injected [21]: 0.28% | Injected [22]: 0.28% | Injected [23]: 0.24% | Injected [24]: 0.26% | Injected [25]: 0.1% | Injected [26]: 0.12% | Injected [27]: 1.14% | Injected [28]: 1.12% | Injected [29]: 0.05% | Injected [30]: 0.23% | Injected [31]: 0.21% | Injected [32]: 0.14% | Injected [33]: 0.02% | Injected [34]: 0.06% | Injected [35]: 2.22% | Injected [36]: 0.31% | Injected [37]: 0.03% | Injected [38]: 0.11% | Injected [39]: 18.8% | Injected [40]: 21.16% | Injected [41]: 15.25% | Injected [42]: 10% | Injected [43]: 0.9% | Injected [44]: 2.14%

O=P(O)(O)C(NCCc1cccc(I)c1)P(=O)(O)O
Injected [4]: 0.67% | Injected [8]: 0.91% | Injected [13]: 0.4% | Injected [16]: 5.57% | Injected [18]: 0.19% | Injected [22]: 0.1% | Injected [25]: 2.49% | Injected [29]: 0.07% | Injected [33]: 0.02% | Injected [37]: 0.18% | Injected [41]: 1.39%

From ChEMBL document CHEMBL1145833, “Studies on the synthesis and biological properties of non-carrier-added [(125)I and (131)I]-labeled arylalkylidenebisphosphonates: potent bone-seekers for diagnosis and therapy of malignant osseous lesions” (J Med Chem, 2003)
